Measurements reported in ChEMBL document CHEMBL3992564, “Design and synthesis of novel, potent and selective hypoxanthine analogs as adenosine A1 receptor antagonists and their biological evaluation” (Bioorg Med Chem, 2017).
Active and inactive are the calls of the source. The calls are words filed in the database; no cut-off is given here.

Columns and labels:
Adenosine receptor A2b = target: T1, Adenosine receptor A2b (Homo sapiens, UniProt P29275); test: Displacement of [3H]MRS-1754 from human adenosine A2B receptor expressed in HEK293 cell membranes after 90 mins
T1 sequence (P29275 whole entry): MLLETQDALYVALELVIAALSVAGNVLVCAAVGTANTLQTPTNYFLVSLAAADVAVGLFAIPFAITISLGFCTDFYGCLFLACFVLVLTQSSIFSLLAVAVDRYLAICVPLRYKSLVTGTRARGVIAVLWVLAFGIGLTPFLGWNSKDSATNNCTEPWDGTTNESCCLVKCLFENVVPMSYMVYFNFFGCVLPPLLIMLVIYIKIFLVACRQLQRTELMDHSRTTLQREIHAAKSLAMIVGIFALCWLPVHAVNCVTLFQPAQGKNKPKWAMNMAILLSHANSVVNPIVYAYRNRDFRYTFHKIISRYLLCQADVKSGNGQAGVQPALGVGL
Procedure, shortened: (§1)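 Membranes from HEK-293 cells stably transfected with human receptor, pre-treated with adenosine deaminase. Radioligands: 1 nM [3H]DPCPX (A1), 1 nM [3H]ZM241385 (A2A), 1.6 nM [3H]MRS-1754 (A2B), 2 nM [3H]HEMADO (A3). Buffers: Tris pH 7.4 (A1, A2A, A3) or pH 6.5 (A2B), with ADA. Incubated 90 min at room temperature, then filtered. Nonspecific binding defined with 100 µM NECA. Ki from 8 concentrations run in triplicate.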

Adenosine receptor A2a = Adenosine receptor A2a (Homo sapiens, UniProt P29274); test: Displacement of [3H]ZM241385 from human adenosine A2A receptor expressed in HEK293 cell membranes at 1 uM after 90 mins relative to control; procedure, shortened: as §1
Adenosine receptor A1 = target: T2, Adenosine receptor A1 (Homo sapiens, UniProt P30542); test: Antagonist activity at human adenosine A1 receptor expressed in HEK293 cells assessed as reduction in CPA-mediated inhibition of forskolin-stimulated cAMP level preincubated for 15 mins followed by CPA treatment for 15 mins and subsequent addition of forskolin measured after 30 mins by HTRF assay; assay type: functional, cell-based
T2 sequence (P30542 whole entry): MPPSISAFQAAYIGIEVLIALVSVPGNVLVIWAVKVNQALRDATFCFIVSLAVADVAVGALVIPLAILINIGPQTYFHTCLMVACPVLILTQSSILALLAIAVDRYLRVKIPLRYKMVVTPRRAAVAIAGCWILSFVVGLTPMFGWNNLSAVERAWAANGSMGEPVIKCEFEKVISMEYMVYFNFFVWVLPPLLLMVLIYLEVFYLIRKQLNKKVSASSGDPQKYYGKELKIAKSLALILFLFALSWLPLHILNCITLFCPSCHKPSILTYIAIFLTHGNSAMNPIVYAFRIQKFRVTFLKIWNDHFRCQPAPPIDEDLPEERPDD

hERG (KCNH2) [1] = target: T3, hERG (KCNH2) (Homo sapiens, UniProt Q12809); test: Inhibition of human ERG at 5 uM relative to control
hERG (KCNH2) [2] = target: T3, hERG (KCNH2); test: Inhibition of human ERG at 25 uM relative to control
CYP2C19 = CYP2C19 (Homo sapiens, UniProt P33261); test: Inhibition of CYP2C19 (unknown origin) at 5 uM relative to control; assay type: ADME
[3] = Protein binding in mouse plasma at 5 uM; assay type: ADME, cell-free; conditions: read-out: PPB (converted)
[4] = Cmax in Wistar rat at 5 mg/kg, po via gavage by LC-Ms/MS analysis; assay type: ADME, organism-based; parameters: dose 5 mg/kg, route oral; conditions: in vivo
Procedure, shortened: (§2)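 Male Wistar rats (230 ± 15 g), fasted overnight with water available. IV dose of 3 mg/kg given by tail vein as a solution (0.6 mg/mL, 5 mL/kg). PO dose of 5 mg/kg given by gavage as a suspension. Blood was collected into K2EDTA at 0.008 (IV only) to 24 h and plasma was spun off. Samples were precipitated with acetonitrile and run on LC/MS/MS. Parameters came from non-compartmental analysis of individual animals, mean of n = 4.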

[5] = Tmax in Wistar rat at 5 mg/kg, po via gavage by LC-Ms/MS analysis; assay type: ADME, organism-based; conditions: in vivo
Procedure, shortened: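 Male Wistar rats (230 ± 15 g), fasted overnight with water available. IV dosing at 3 mg/kg by tail vein as solution (0.6 mg/mL, 5 mL/kg). PO dosing at 5 mg/kg by oral gavage. Serial blood sampling into K2EDTA from 0.008 (IV only) to 24 h. Plasma precipitated with acetonitrile containing internal standard and analysed by LC/MS/MS. Non-compartmental parameters calculated per animal; values are means of n = 4.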

[6] = AUC(0 to t) in Wistar rat at 5 mg/kg, po via gavage by LC-Ms/MS analysis; assay type: ADME, organism-based; conditions: in vivo; procedure, shortened: as §2
[7] = Plasma concentration in Wistar rat at 5 mg/kg, po via gavage measured at 1 hr post dose by LC-Ms/MS analysis; assay type: ADME, organism-based
Procedure, shortened: (§3)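 Male Wistar rats, fasted overnight and for 2 h after dosing, given an oral solution at 5 mg/kg (0.5 mg/mL). Vehicle: NMP 10% with Labrasol 30% or PEG-400 20%, in citrate buffer […]. Blood and brain were taken at discrete time points, n = 2 per time point. Brain was homogenized 1:2 in PBS. Samples were precipitated with acetonitrile and run on LC-MS/MS; LLOQ 10 ng/mL.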

[8] = Plasma concentration in Wistar rat at 5 mg/kg, po via gavage measured at 2 hrs post dose by LC-Ms/MS analysis; assay type: ADME, organism-based; procedure, shortened: as §3
[9] = Plasma concentration in Wistar rat at 5 mg/kg, po via gavage measured at 4 hrs post dose by LC-Ms/MS analysis; assay type: ADME, organism-based; procedure, shortened: as §3
[10] = Drug uptake in Wistar rat brain at 5 mg/kg, po via gavage measured at 1 hr post dose by LC-Ms/MS analysis; assay type: ADME, organism-based; conditions: read-out: Drug uptake; procedure, shortened: as §3
[11] = Drug uptake in Wistar rat brain at 5 mg/kg, po via gavage measured at 2 hrs post dose by LC-Ms/MS analysis; assay type: ADME, organism-based; conditions: read-out: Drug uptake; procedure, shortened: as §3
[12] = Drug uptake in Wistar rat brain at 5 mg/kg, po via gavage measured at 4 hrs post dose by LC-Ms/MS analysis; assay type: ADME, organism-based; conditions: read-out: Drug uptake; procedure, shortened: as §3
[13] = Ratio of drug level in Wistar rat brain to plasma at 5 mg/kg, po via gavage measured at 1 hr post dose by LC-Ms/MS analysis; assay type: ADME, organism-based; conditions: read-out: BPR; procedure, shortened: as §3
[14] = Ratio of drug level in Wistar rat brain to plasma at 5 mg/kg, po via gavage measured at 2 hrs post dose by LC-Ms/MS analysis; assay type: ADME, organism-based; conditions: read-out: BPR; procedure, shortened: as §3
[15] = Ratio of drug level in Wistar rat brain to plasma at 5 mg/kg, po via gavage measured at 4 hrs post dose by LC-Ms/MS analysis; assay type: ADME, organism-based; conditions: read-out: BPR; procedure, shortened: as §3
[16] = target: T4, Adenosine receptor A2b (Homo sapiens) (UniProt P29275); test: Displacement of [3H]MRS-1754 from human adenosine A2B receptor expressed in HEK293 cell membranes at 30 uM after 90 mins relative to control; procedure, shortened: as §1
T4 sequence (whole entry): T1 sequence (P29275 whole entry)

CYP2C9 = CYP2C9 (Homo sapiens, UniProt P11712); test: Inhibition of CYP2C9 (unknown origin) at 5 uM relative to control; assay type: ADME
[17] = Drug metabolism assessed as dehydration by metabolic soft spot analysis; assay type: physicochemical

T3 sequence (Q12809 whole entry): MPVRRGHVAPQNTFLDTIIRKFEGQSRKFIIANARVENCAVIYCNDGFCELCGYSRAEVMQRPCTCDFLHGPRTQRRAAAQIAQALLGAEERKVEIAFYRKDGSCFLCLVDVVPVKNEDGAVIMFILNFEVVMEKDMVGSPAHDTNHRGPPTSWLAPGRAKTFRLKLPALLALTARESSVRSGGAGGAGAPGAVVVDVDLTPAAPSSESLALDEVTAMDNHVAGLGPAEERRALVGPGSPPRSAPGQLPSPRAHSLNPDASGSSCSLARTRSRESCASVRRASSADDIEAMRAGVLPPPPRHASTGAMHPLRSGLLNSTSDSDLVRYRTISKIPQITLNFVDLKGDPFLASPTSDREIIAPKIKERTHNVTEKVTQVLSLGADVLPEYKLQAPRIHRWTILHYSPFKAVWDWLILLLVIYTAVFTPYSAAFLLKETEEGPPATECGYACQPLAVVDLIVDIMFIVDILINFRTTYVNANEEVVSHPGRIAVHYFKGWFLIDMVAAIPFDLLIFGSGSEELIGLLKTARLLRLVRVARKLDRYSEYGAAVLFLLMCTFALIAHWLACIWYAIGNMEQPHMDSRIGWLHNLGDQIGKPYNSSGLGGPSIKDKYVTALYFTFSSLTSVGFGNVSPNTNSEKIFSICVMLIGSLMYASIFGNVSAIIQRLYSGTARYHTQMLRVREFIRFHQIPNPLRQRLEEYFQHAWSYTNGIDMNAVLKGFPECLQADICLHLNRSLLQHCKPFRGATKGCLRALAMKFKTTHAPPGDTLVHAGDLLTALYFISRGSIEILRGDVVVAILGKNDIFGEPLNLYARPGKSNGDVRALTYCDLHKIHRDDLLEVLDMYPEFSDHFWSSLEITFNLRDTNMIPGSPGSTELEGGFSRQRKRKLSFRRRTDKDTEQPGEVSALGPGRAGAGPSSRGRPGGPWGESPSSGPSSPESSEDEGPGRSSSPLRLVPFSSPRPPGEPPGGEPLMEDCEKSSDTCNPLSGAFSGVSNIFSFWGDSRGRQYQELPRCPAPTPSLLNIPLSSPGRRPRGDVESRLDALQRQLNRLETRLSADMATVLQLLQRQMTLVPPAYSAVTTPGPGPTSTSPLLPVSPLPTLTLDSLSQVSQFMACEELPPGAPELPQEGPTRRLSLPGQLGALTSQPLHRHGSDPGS
Chain of CYP2C9 (P11712 whole entry): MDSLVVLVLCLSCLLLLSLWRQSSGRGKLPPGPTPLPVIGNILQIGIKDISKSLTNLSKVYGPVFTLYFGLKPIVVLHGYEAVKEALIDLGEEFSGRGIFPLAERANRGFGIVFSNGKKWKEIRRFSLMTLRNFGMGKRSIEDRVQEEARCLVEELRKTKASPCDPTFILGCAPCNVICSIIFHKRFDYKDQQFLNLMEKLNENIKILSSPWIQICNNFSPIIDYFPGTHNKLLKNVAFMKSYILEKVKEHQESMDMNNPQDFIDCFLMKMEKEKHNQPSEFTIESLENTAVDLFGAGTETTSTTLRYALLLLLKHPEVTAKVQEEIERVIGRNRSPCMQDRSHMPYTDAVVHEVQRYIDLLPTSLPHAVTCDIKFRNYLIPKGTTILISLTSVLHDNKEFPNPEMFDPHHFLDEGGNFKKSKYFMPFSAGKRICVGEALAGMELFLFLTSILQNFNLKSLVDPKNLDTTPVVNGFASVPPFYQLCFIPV
Chain of CYP2C19 (P33261 whole entry): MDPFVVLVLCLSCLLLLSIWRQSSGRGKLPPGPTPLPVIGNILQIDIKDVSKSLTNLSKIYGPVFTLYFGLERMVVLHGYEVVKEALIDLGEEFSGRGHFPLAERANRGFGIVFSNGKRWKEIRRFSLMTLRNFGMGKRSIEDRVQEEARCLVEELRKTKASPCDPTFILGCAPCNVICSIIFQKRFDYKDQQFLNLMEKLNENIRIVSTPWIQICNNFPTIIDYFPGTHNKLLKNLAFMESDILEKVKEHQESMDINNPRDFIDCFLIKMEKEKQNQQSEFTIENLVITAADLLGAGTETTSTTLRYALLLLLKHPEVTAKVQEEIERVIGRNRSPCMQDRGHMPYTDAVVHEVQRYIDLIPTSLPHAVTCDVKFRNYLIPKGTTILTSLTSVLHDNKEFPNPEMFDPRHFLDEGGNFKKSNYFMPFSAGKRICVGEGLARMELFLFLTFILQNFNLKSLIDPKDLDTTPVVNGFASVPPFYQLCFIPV
Chain of Adenosine receptor A2a (P29274 whole entry): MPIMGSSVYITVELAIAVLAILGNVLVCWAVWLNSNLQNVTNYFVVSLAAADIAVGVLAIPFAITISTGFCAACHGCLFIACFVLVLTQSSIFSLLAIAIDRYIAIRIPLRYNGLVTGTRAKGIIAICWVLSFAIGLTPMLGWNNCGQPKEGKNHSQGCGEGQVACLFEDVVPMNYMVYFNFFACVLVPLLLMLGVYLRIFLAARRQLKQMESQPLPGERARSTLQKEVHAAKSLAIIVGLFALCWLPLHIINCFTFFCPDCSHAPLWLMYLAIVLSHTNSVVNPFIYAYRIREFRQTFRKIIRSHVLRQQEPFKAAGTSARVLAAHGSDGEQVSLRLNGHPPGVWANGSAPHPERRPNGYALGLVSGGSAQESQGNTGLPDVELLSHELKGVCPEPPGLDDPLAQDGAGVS

Ki (Adenosine receptor A2b) [nM]	inhibition (Adenosine receptor A2a)	Ki (Adenosine receptor A1) [nM]	inhibition at 5 µM (CYP2C19) [%]	fraction unbound at 5 µM [3]	Cmax [4] [µM]	Tmax [5] [min]	AUC(0-t) [6] [µM·h]	concentration at 1 h [7] [nM]	concentration at 2 h [8] [nM]	concentration at 4 h [9] [nM]	concentration at 1 h [10]	concentration at 2 h [11]	concentration at 4 h [12]	inhibition at 5 µM (CYP2C9) [%]	SMILES	inhibition at 5 µM (hERG (KCNH2) [1]) [%]	inhibition at 25 µM (hERG (KCNH2) [2]) [%]	further results
> 10000	inactive	13	0	0.01	9.71	97.8	3.19	1640	940	1810	90 nM	50 nM	80 nM		CCCn1c(Oc2ccc(F)c(F)c2)nc2nc(C3CCCC3)[nH]c2c1=O	2	4	IC50 (Adenosine receptor A2b): > 10 µM; Kp at 1 h [13]: 0.05; Kp at 2 h [14]: 0.05; Kp at 4 h [15]: 0.05
	33%	0.28	10											4	CCCn1c(Oc2cccnc2C)nc2nc(C3CCCC3)[nH]c2c1=O			inhibition [16]: 91%; Drug metabolism [17]: Metabolite_Detected
1100		15		0.05	1.74	18	1.6	670	540	40	10 ng/g	10 ng/g	10 ng/g	7	CCCn1c(-c2cccc(OC)c2)nc2nc(C3CCCC3)[nH]c2c1=O	9	72	
